From ChEMBL document CHEMBL1137574, “Synthesis and structure-activity relationship for a novel class of potent and selective carbamate-based inhibitors of hormone selective lipase with acute in vivo antilipolytic effects” (J Med Chem, 2007) come the findings set out here.

Data set [1] deals with T1, Pancreatic triacylglycerol lipase (Homo sapiens) (UniProt P16233).
T1 sequence (whole entry): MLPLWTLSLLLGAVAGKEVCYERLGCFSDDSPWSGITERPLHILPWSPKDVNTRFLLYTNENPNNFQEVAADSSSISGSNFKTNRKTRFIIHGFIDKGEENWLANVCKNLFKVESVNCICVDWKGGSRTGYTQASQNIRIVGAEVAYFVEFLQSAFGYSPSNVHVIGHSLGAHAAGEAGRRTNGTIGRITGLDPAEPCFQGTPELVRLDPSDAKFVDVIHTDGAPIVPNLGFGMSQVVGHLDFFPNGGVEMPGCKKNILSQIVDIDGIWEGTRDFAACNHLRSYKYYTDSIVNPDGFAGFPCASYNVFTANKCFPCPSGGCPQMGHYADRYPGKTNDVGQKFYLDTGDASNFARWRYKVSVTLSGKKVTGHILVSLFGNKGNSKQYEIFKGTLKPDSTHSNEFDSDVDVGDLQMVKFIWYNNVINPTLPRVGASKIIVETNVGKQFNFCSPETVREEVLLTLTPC
The data set is described as follows: Inhibition of Pancreatic lipase. A digest of the protocol: (§1)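 Lipase inhibition (pancreatic, bovine lipoprotein, human hepatic) used a fluorochrome (NBD)-labelled triacylglyceride substrate. Inhibitor at six concentrations, 5-fold dilutions from a maximum of 100 µM, each point the mean of two measurements. IC50 from sigmoidal variable-slope nonlinear regression.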

The target in another data set is Acetylcholinesterase (Homo sapiens, UniProt P22303). The data set is described as follows: Inhibition of acetylcholine esterase. Summed up:
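Acetylcholinesterase activity measured with acetylthiocholine substrate. Inhibitor at six concentrations in 5-fold steps from a maximum of 100 µM, duplicate measurements averaged. IC50 from variable-slope sigmoidal dose-response fit.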

Data set [2] is described as follows: Cmax in Sprague-Dawley rat at 1.2 mg/kg, iv and […] mg/kg, po. Type of data set: ADME, organism-based. Conditions: in vivo, 2.4 mg/kg.
Data set [3] in a line: Clearance in Sprague-Dawley rat at 1.2 mg/kg, iv and […] mg/kg, po. It counts as ADME, organism-based. Conditions: in vivo.
Data set [4] is described as follows: Oral bioavailability in Sprague-Dawley rat at 2.4 mg/kg, po. The following applies: in vivo. Type of data set: ADME, organism-based. Summed up: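 Male Sprague-Dawley rats, 12 weeks old, dosed by oral gavage and i.v. in 10% hydroxypropyl cyclodextrin in phosphate buffer pH 7.0, with one rat per time point. Plasma was diluted 1:1 in 10% methanol, centrifuged and quantified by turbulent-flow chromatography–tandem MS against plasma calibration curves (10-3000 ng/mL).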

Another data set has as its target Cytochrome P450 2D6 (Homo sapiens, UniProt P10635). The data set is described as follows: Inhibition of CYP2D6 in human liver microsome. It counts as ADME. Conditions: microsomes. A digest of the protocol:
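Pooled human liver microsomes (0.1 mg, ≥15 donors) incubated 10 min at 37 °C with 1 mM NADPH and test compound at 20 µM, in triplicate. Substrates at Km: CYP1A2, 14C-phenacetin 40 µM; CYP2D6, 14C-dextromethorphan 3 µM. Conversion read by charcoal extraction then scintillation counting of the supernatant.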

The target in data set [5] is T2, Lipoprotein lipase (Bos taurus) (UniProt P11151).
T2 sequence (whole entry): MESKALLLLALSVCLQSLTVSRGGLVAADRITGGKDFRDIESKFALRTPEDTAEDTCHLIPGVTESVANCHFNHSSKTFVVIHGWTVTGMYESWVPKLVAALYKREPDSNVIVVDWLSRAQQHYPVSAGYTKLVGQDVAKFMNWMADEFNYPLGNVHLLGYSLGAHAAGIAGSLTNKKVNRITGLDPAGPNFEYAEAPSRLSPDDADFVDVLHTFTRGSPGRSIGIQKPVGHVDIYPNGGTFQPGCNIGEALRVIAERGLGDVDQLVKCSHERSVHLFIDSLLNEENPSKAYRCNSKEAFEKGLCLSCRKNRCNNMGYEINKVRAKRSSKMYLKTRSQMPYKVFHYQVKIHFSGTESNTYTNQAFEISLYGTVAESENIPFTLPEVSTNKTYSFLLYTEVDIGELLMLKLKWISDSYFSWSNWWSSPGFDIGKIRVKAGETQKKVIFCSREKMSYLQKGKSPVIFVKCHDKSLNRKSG
The data set is described as follows: Inhibition of bovin lipoprotein lipase. Summed up:
as §1

Data set [6] can be described thus: Cmax in Sprague-Dawley rat at 1.1 mg/kg, iv and 2 mg/kg, po. It counts as ADME, organism-based. The following applies: in vivo. Summed up:
(§2)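 Rat PK study, one rat per time point. Dosed i.v. and p.o. by gavage in 10% hydroxypropyl cyclodextrin in phosphate buffer pH 7.0; one compound was given in 20% Tween 80 plus 5% glucose in phosphate buffer pH 7.0. Plasma was diluted 1:1 with 10% methanol and centrifuged, then quantified by turbulent-flow chromatography–MS/MS against plasma calibration curves spanning 10-3000 ng/mL.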

Data set [7] in a line: Clearance in Sprague-Dawley rat at 1.1 mg/kg, iv and 2.2 mg/kg, po. It counts as ADME, organism-based. The following applies: in vivo. Summed up: as §2
The nature of data set [8]: Oral bioavailability in Sprague-Dawley rat at 2.2 mg/kg, po. It counts as ADME, organism-based. The following applies: in vivo. A digest of the protocol:
as §2

SMILES strings stand for the structures. Active and inactive are the calls of the source. The calls are words filed in the database; no cut-off is given here. A value given as a limit tells only on which side of the number the result lay.

Sequence of Cytochrome P450 2D6 (P10635 whole entry): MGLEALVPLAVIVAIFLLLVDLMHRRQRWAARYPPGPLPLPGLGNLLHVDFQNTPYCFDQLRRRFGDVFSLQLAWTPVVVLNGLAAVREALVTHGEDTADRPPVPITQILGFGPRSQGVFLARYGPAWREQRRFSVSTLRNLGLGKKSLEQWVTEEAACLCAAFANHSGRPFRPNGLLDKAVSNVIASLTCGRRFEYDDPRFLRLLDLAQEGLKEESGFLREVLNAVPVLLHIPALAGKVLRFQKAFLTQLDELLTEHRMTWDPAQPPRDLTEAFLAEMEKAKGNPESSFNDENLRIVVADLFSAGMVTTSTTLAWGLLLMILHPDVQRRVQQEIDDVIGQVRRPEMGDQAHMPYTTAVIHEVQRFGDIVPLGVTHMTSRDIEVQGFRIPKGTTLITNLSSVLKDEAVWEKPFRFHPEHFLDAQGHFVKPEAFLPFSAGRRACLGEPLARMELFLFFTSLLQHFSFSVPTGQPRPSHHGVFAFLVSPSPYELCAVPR
Sequence of Acetylcholinesterase (P22303 whole entry): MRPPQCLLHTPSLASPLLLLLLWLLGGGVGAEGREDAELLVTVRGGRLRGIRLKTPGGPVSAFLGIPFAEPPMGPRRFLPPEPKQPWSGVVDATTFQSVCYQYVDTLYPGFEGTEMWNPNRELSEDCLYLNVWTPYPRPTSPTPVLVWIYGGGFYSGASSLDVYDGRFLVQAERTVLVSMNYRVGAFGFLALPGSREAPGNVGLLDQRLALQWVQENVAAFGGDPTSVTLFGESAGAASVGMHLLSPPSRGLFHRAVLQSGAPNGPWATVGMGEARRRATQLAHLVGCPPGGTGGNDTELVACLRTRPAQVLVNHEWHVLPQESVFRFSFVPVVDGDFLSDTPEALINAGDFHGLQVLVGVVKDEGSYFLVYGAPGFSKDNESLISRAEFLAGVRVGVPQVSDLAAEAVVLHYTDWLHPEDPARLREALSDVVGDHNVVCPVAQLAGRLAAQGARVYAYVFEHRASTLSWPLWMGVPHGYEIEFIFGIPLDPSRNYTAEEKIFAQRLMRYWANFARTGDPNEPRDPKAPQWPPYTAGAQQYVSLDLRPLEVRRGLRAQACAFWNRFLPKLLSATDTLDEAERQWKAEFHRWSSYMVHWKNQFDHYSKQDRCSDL

In the case of `O=C(Oc1ccc(Oc2ccc(C(F)(F)F)cn2)cc1)N1CCC(O)CC1`, the outcome in data set [1] and in data set [5] was inactive. At Acetylcholinesterase, the IC50 (commonly the concentration that gives 50% inhibition) was greater than 50 µM. For the same compound, in data set [2], the highest level (Cmax) was 1220 ng/mL. The same compound showed a clearance in data set [3] of 9 mL/min/kg. In data set [4], the bioavailability (commonly dose-corrected exposure relative to a reference, in per cent) came out at 56%. Moreover, at Cytochrome P450 2D6, the Activity entry is reported as “Not Active”.
On to `O=C(Oc1ccc(Oc2ccc(C(F)(F)F)cn2)cc1)N1CCC(CO)CC1`, for which the result in [1] and in data set [5] was inactive. Also, the Cmax (as a rule, the maximum level reached in the sampled fluid or tissue) in [6] came out at 60 ng/mL. Also, the clearance in data set [7] was 46 mL/min/kg. The bioavailability in [8] came to 10%. Further, the Activity entry at Cytochrome P450 2D6 is given as “Not Active”.
